We go through two molecules from PMC11698471 (Neuropharmacology, 2022).

In series [1] the test system is MPTP-treated parkinsonian macaques. Nature of the series: PDE9i - L-DOPA co-administration trial in MPTP parkinsonian macaques. In kind it is in vivo, Macaca Mulatta and Fascicularis. The conditions noted are these: L-DOPA suboptimal dose s.c. alone, typical average.
Series [2] in a line: Plasma pharmacokinetics in awake macaques. In kind it is in vivo, Macaca Mulatta and Fascicularis. The conditions noted are these: suboptimal L-DOPA + PDE9i 5 mg/kg vs PDE9i vehicle. The procedure, abridged:
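Two awake, chair-trained MPTP-parkinsonian macaques from the behavioural cohort were restrained unsedated. Test compound (s.c., 5 mg/kg, or 0 mg/kg vehicle) was given with each animal's sub-optimal s.c. L-DOPA methyl ester/benserazide dose. Saphenous vascular-port blood was drawn pre-injection and at 60, 120 and 180 min. Each treatment was given twice, and samples were processed in duplicate. Plasma was stored at −80°C for LC/MS.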

The subject of series [3] is MPTP-treated parkinsonian macaques. Nature of the series: L-Dopa responses of the parkinsonian macaques. In kind it is in vivo, Macaca Mulatta and Fascicularis.
The next series deals with PDE 9, 10, and 11. Particulars: cited from earlier work.
A further series relates to PDE 5 and 6. Particulars: cited from earlier work.
The subject of series [4] is L-DOPA-induced abnormal involuntary movements. The conditions noted are these: rodents; ref Giorgi et al., 2008; Picconi et al., 2011; cited from earlier work.

On to `N[C@@H](Cc1ccc(O)c(O)c1)C(=O)O` [L-DOPA], for which the “response duration ("on" state)” value in series [1] was about 100 min. For the same molecule, the “plasma levels of L-DOPA with PDE9i addition” value in series [2] is “remained unchanged”. For the same molecule, the “LID (dyskinesia score at peak-dose effect of L-dopa)” value in series [3] (monkey 1, scale 0 to 27) came to 13; in series [3] (monkey 2, scale 0 to 27), 11.5; in series [3] (monkey 3, scale 0 to 27), 10; in series [3] (monkey 4, scale 0 to 27), 9; in series [3] (monkey 5, scale 0 to 27) it was 7; in series [3] (monkey 6, scale 0 to 27), 11. Further, the “MDS ON (motor disability score at the peak-dose effect of L-dopa)” value in series [3] (monkey 1, scale 0 to 39, MDS OFF 17) is given as 1.5; in series [3] (monkey 2, scale 0 to 39, MDS OFF 17) it was 1.5; in series [3] (monkey 3, scale 0 to 39, MDS OFF 19), 3.5; in series [3] (monkey 4, scale 0 to 39, MDS OFF 22), 4.5; in series [3] (monkey 5, scale 0 to 39, MDS OFF 23), 8.5; in series [3] (monkey 6, scale 0 to 39, MDS OFF 23.5), 3.5.

For the molecule `CCCOc1ccccc1-c1nc2nn[nH]c2c(=O)[nH]1` [zaprinast], in the series with PDE 9, 10, and 11, the “affinity for PDE 9, 10, and 11” value is reported as “weak”. Besides, the “affinity for PDE 5 and 6” value in the series with PDE 5 and 6 is “moderate”. Further, the “L-DOPA-induced abnormal involuntary movements” value in series [4] is on record as “reduction of L-DOPA-induced abnormal involuntary movements”.
